According to ChEMBL document CHEMBL1135469, “Design, synthesis, and antiproliferative activity of some new pyrazole-fused amino derivatives of the pyranoxanthenone, pyranothioxanthenone, and pyranoacridone ring systems: a new class of cytotoxic agents” (J Med Chem, 2002):

Experiments:
A549 [1] = assay: In vitro cytotoxic activity against human lung A549 cell line; format: functional, cell-based
Outline: (§1)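 MTT assay on human cells grown in DMEM with 10% FBS and penicillin/streptomycin at 37 °C, 5% CO2. About 5000 cells/well; compounds diluted with DMSO are added after 24 h for 48 h. Then 1 mg/mL MTT (final) in serum-free, phenol-red-free RPMI for 4 h. Formazan dissolved in 2-propanol, OD 550 nm (ref 690 nm).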

HRT-18 cell line [2] = assay: In vitro inhibition of HRT-18 (human colon) cell proliferation.; format: functional, cell-based; outline: as §1
MDA-MB-231 [3] = assay: In vitro cytotoxic activity against human breast MDA-MB-231 cell line; format: functional, cell-based; outline: as §1
HCT-116 [4] = assay: In vitro cytotoxic activity against human colon HCT116 cell line; format: functional, cell-based; outline: as §1
L1210 = assay: In vitro cytotoxic activity against murine leukemia cell line L1210; format: functional, cell-based; settings: Mus musculus
Calf thymus DNA = assay: In vitro inhibition of calf thymus DNA/ethidium bromide complex formation.; format: nucleic-acid assay
Outline: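 Ethidium displacement: compounds added to 5 mM Tris-HCl/0.5 mM EDTA buffer, pH 8, containing calf thymus DNA (1 µg/mL) and ethidium bromide (1 µg/mL). EC50 is the concentration halving DNA/ethidium complex fluorescence. Mean of two experiments.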

HT-29 [5] = assay: In vitro cytotoxic activity against human colon HT-29 cell line; format: functional, cell-based; outline: as §1
MDA-MB-231 [6] = assay: In vitro cytotoxic activity against human breast MDA-MB-231 cell line ( standard deviation in parenthesis); format: functional, cell-based; outline: as §1
A549 [7] = assay: In vitro cytotoxic activity against human lung A549 cell line ( standard deviation in parenthesis); format: functional, cell-based
Outline: (§2)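 MTT assay on human tumour cells grown in DMEM with 10% FBS, penicillin and streptomycin at 37 °C, 5% CO2. About 5000 cells/well were seeded, and compounds diluted with DMSO were added after 24 h. After 48 h exposure, 1 mg/mL MTT (final) was added for 4 h. Formazan was dissolved in 2-propanol and read at 550 nm (reference 690 nm).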

HT-29 [8] = assay: In vitro cytotoxic activity against human colon HT-29 cell line ( standard deviation in parenthesis); format: functional, cell-based; outline: as §1
HCT-116 [9] = assay: In vitro cytotoxic activity against human colon HCT116 cell line ( standard deviation in parenthesis); format: functional, cell-based; outline: as §1
HRT-18 cell line [10] = assay: In vitro cytotoxic activity against human colon […] cell line ( standard deviation in parenthesis); format: functional, cell-based; outline: as §1
A549 [11] = assay: In vitro cytotoxic activity against human lung A549 cell line); format: functional, cell-based; outline: as §2
HRT-18 cell line [12] = assay: In vitro cytotoxic activity against human colon HRT-18 cell line; format: functional, cell-based; outline: as §2

EC50 (Calf thymus DNA)	Compound	IC50 (A549 [1])	IC50 (HRT-18 cell line [2])	IC50 (MDA-MB-231 [3])	IC50 (HCT-116 [4])	IC50 (L1210)	IC50 (HT-29 [5])	IC50 (MDA-MB-231 [6])	IC50 (A549 [7])	IC50 (HT-29 [8])	IC50 (HCT-116 [9])	IC50 (HRT-18 cell line [10])	IC50 (A549 [11])	IC50 (HRT-18 cell line [12])
274 µM	COc1cccc2c1Oc1c3c(cc4c1c-2nn4CCO)OC(C)(C)C=C3	> 100 µM	> 100 µM	> 100 µM	64 µM	> 10 µM	> 100 µM	–	–	–	–	–	–	–
273 µM	CCN(CC)CCn1nc2c3c(c4c(cc31)OC(C)(C)C=C4)Oc1c(OC)cccc1-2	33 µM	30 µM	11 µM	41 µM	9.9 µM	9 µM	–	–	–	–	–	–	–
431 µM	CN(C)CCn1nc2c3c(c4c(cc31)OC(C)(C)C=C4)Oc1ccccc1-2	32 µM	50 µM	50 µM	54 µM	9.8 µM	18 µM	–	–	–	–	–	–	–
290 µM	COc1cccc2c1Oc1c3c(cc4c1c-2nn4CCN1CCCCC1)OC(C)(C)C=C3	31 µM	12 µM	37 µM	54 µM	16.5 µM	6 µM	–	–	–	–	–	–	–
–	CC1(C)C=Cc2c(cc3c4c(nn3CCO)-c3ccccc3Oc24)O1	> 100 µM	4 µM	100 µM	28 µM	> 10 µM	12 µM	–	–	–	–	–	–	–
–	COc1cccc2c1Oc1c3c(cc4c1c-2nn4CCOS(C)(=O)=O)OC(C)(C)C=C3	–	–	–	–	26.7 µM	–	–	–	–	–	–	–	–
–	CC1(C)C=Cc2c(cc3c4c(nn3CCN3CCCC3)-c3ccccc3Oc24)O1	27 µM	30 µM	12 µM	42 µM	8.3 µM	9 µM	–	–	–	–	–	–	–
–	CN1c2ccccc2-c2nn(CCOS(C)(=O)=O)c3cc4c(c1c23)C=CC(C)(C)O4	–	–	–	–	2.5 µM	–	–	–	20 µM	49 µM	–	–	–
–	COc1ccc2c(c1)-c1nn(CCOS(C)(=O)=O)c3cc4c(c(c13)N2C)C=CC(C)(C)O4	> 100 µM	–	–	–	0.4 µM	–	12 µM	–	18 µM	12 µM	–	–	–
–	CC1(C)C=Cc2c(cc3c4c(nn3CCOS(C)(=O)=O)-c3ccccc3Oc24)O1	> 100 µM	–	–	–	31.9 µM	–	53 µM	–	24 µM	33 µM	22 µM	–	–
> 500 µM	CC1(C)C=Cc2c(cc3c4c(nn3CCOS(C)(=O)=O)-c3ccccc3Sc24)O1	–	–	–	–	15 µM	–	> 100 µM	–	45 µM	44 µM	30 µM	–	–
150 µM	COc1cccc2c1Oc1c3c(cc4c1c-2nn4CCN(C)C)OC(C)(C)C=C3	50 µM	17 µM	48 µM	51 µM	14.6 µM	9 µM	–	–	–	–	–	–	–
71.7 µM	COc1cccc2c1Oc1c3c(cc4c1c-2nn4CCN1CCCC1)OC(C)(C)C=C3	33 µM	60 µM	11 µM	43 µM	10.6 µM	8 µM	–	–	–	–	–	–	–
–	CCN(CC)CCn1nc2c3c(c4c(cc31)OC(C)(C)C=C4)Oc1ccccc1-2	10 µM	5 µM	9 µM	40 µM	9.1 µM	9 µM	–	–	–	–	–	–	–
–	CC1(C)C=Cc2c(cc3c4c(nn3CCN3CCCCC3)-c3ccccc3Oc24)O1	15 µM	10 µM	20 µM	20 µM	10.1 µM	6.5 µM	–	–	–	–	–	–	–

Compound	EC50 (Calf thymus DNA)	IC50 (A549 [1])	IC50 (HRT-18 cell line [2])	IC50 (MDA-MB-231 [3])	IC50 (HCT-116 [4])	IC50 (L1210)	IC50 (HT-29 [5])	IC50 (MDA-MB-231 [6])	IC50 (A549 [7])	IC50 (HT-29 [8])	IC50 (HCT-116 [9])	IC50 (HRT-18 cell line [10])	IC50 (A549 [11])	IC50 (HRT-18 cell line [12])
O=C1c2c(O)ccc(O)c2C(=O)c2c(NCCNCCO)ccc(NCCNCCO)c21 [MITOXANTRONE]	3.4 µM	–	–	–	–	–	–	1 µM	–	–	–	–	–	–
Cc1c2ccncc2c(C)c2c1[nH]c1ccccc12 [ELLIPTECINE]	22.2 µM	–	–	–	–	–	–	2.3 µM	10 µM	15 µM	–	–	–	–
COc1cc2c(c3c1c(=O)c1ccccc1n3C)C=CC(C)(C)O2 [ACRONINE]	270 µM	–	–	–	> 100 µM	–	> 100 µM	–	–	–	–	–	> 100 µM	> 100 µM
